This is an account of results in ChEMBL document CHEMBL4033649, “Discovery of tetrahydrocarbazoles as dual pERK and pRb inhibitors” (Eur J Med Chem, 2017).

One test can be described thus: Inhibition of ERK phosphorylation in human MDA-MB-231 cells after 1 hr. It is filed as cell-based.
Conditions: not given
The essentials:
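MDA-MB-231 cells (25,000/well) grown 24 h, serum-starved 6 h, then exposed to compound 1 h (screen at 10 μM, n=3; dose-response for IC50). Cells fixed in 3.7% formaldehyde, permeabilized with 0.1% Triton X, immunostained with phospho-p44/p42 MAPK (T202/Y204) antibody plus anti-rabbit IgG secondary; TMB colour read by absorbance.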
Consider `c1ccc2c3c([nH]c2c1)C(NC1CCCC1)CCC3` (stereo unspecified) [listing 1 of 2 here], for which the half-inhibitory concentration (IC50) came out at 30 µM.

Consider `Cc1ccc2[nH]c3c(c2c1)CCC(NC1CCC(C)C1)C3` (stereo unspecified) [listing 1 of 2 here], for which half-maximal inhibition (IC50) required 5.5 µM.

Still in this test, the particulars now being: Homo sapiens, MDA-MB-231, 1 h.
`Cc1ccc(CNC2CCc3c([nH]c4ccc(C)cc34)C2)cc1` (stereo unspecified) showed an IC50 of 4.6 µM.

`c1ccc2c3c([nH]c2c1)CC(NC1CCCCC1)CC3` (stereo unspecified) registered an IC50 of 7 µM.

In turn, `CC1CCC(NC2CCc3c([nH]c4ccccc34)C2)C1` (stereo unspecified) registered an IC50 above 30 µM.

`c1ccc2c3c([nH]c2c1)C(NC1CCCCC1)CCC3` (stereo unspecified): it took 9 µM to reach half-maximal inhibition (IC50).

Turning to `O=S(=O)(NC1CCc2c([nH]c3ccccc23)C1)c1ccc(F)cc1` (stereo unspecified), half-maximal inhibition (IC50) required 7.5 µM.

In turn, `Cc1ccc2[nH]c3c(c2c1)CCC(NC1CCC(C)C1)C3` (stereo unspecified) [listing 2 of 2 here] gave an IC50 of 6 µM.

`c1ccc(CNC2CCc3c([nH]c4ccccc34)C2)cc1` (stereo unspecified) registered an IC50 of 6.11 µM.

Regarding `N#Cc1ccc(S(=O)(=O)NC2CCCc3c2[nH]c2ccccc32)cc1` (stereo unspecified), the IC50 was above 100 µM.

For the compound `O=C(NC1CCc2c([nH]c3ccccc23)C1)c1ccccc1F` (stereo unspecified), half-maximal inhibition (IC50) required 29.7 µM.

Take `O=S(=O)(NC1CCCc2c1[nH]c1ccccc21)c1ccc(F)cc1` (stereo unspecified): the IC50 is above 100 µM.

Compound `Cc1ccc(CNC2CCc3c(n(C)c4ccccc34)C2)cc1` (stereo unspecified) displayed an IC50 of 4.4 µM.

In turn, `Cc1ccc2[nH]c3c(c2c1)CCC(NCc1ccccc1)C3` (stereo unspecified) yielded an IC50 of 5.5 µM.

`O=S(=O)(NC1CCc2c([nH]c3ccccc23)C1)c1cccnc1` (stereo unspecified) displayed an IC50 of 69.9 µM.

The compound `O=C(NC1CCc2c([nH]c3ccccc23)C1)c1cccc(F)c1` (stereo unspecified) gave an IC50 of 8.1 µM.

Take `N#Cc1ccc(S(=O)(=O)NC2CCc3c([nH]c4ccccc34)C2)cc1` (stereo unspecified): the IC50 was determined as 7 µM.

Regarding `c1ccc2c3c([nH]c2c1)C(NC1CCCC1)CCC3` (stereo unspecified) [listing 2 of 2 here], inhibition was half-maximal at 21 µM (IC50).

The compound `c1ccc2c3c([nH]c2c1)CC(NC1CCCC1)CC3` (stereo unspecified) showed an IC50 of 21 µM.

As for `c1ccc2c3c([nH]c2c1)CC(NC1CCOCC1)CC3` (stereo unspecified), the IC50 is above 100 µM.

As to `CNC(=O)c1cc(Oc2ccc(NC(=O)Nc3ccc(Cl)c(C(F)(F)F)c3)cc2)ccn1` [SORAFENIB], 0.063 µM corresponded to half-maximal inhibition (IC50).

Consider `O=S(=O)(NC1CCCc2c1[nH]c1ccccc21)c1cccnc1` (stereo unspecified), for which the IC50 is above 100 µM.

For the compound `CC1CCC(NC2CCCc3c2[nH]c2ccccc32)C1` (stereo unspecified), half-maximal inhibition (IC50) was put at 3 µM.

Regarding `Cc1ccc(CNC2CCc3c([nH]c4ccccc34)C2)cc1` (stereo unspecified), half-maximal inhibition (IC50) was put at 3.62 µM.

`CC1CCC(NC2CCCc3c2[nH]c2ccc([N+](=O)[O-])cc32)C1` (stereo unspecified) yielded an IC50 of 5.52 µM.

On to `COc1cccc(C(=O)NC2CCc3c([nH]c4ccccc34)C2)c1` (stereo unspecified), for which the IC50 was determined as 9 µM.
